Where two headings read alike, the source gives them in different places. Positions of bridges follow the written chain, without caps; N, C: chain ends. No end group written: not given here.
B1: CD40L (recombinant, His- and c-myc-tag fusion protein, E108 to L261) (ligand)
chain: ENSFEMQKGDQNPQIAAHVISEASSKTTSVLQWAEKGYYTMSNNLVTLENGKQLTVKRQGLYYIYAQVTFCSNREASSQAPFIASLCLKSPGRFERILLRAANTHSSAKPCGQQSIHLGGVFELQPGASVFVNVTDPSQVSHGTGFTSFGLLKL

What was measured:
[1] = test system: Murine fibroblasts over-expressing CD40L; assay type: cell-based; settings: flow cytometry; not to mock-transfected control cells
[2] = assay type: in vivo, C57BL/6J mice; settings: after intraperitoneal injection, FITC-coupled peptide, plasma fluorescence
How it was run: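 C57BL/6J mice received a single intraperitoneal injection of FITC- or TAMRA-labelled cyclized peptide or its scrambled control, at 100 or 200 μg. Plasma samples were collected at set time points, and peptide level was followed by plasma fluorescence.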

[3] = molecular target: T1, CD40L-Mac-1 I-domain interaction (Homo sapiens, UniProt P29965); assay type: binding
T1 sequence (P29965 108-261): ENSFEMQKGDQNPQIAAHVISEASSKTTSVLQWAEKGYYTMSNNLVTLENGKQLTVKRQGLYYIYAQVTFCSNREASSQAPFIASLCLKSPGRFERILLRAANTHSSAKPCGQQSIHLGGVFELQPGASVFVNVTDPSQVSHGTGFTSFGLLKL
How it was run: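 Recombinant CD40L (residues E108–L261, His- and c-myc-tagged) was incubated with immobilized Mac-1 I-domain alongside a range of cyclized peptide or scrambled peptide concentrations. Bound CD40L was detected with anti-c-myc-HRP and TMB substrate by colorimetric read-out. Anti-CD40L (100 μg/ml) and saline served as controls.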

[4] = molecular target: T2, Mac-1 I-domain (recombinant, His-tag fusion protein, R115 to S340) (UniProt P11215 131-356); experiment: SPR
T2 sequence (P11215 131-356): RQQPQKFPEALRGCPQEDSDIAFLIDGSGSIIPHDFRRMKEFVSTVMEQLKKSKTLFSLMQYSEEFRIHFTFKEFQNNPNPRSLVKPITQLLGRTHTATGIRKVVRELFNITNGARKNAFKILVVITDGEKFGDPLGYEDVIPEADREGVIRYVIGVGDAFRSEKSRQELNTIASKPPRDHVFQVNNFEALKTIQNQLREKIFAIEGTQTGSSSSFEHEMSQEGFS

[5] = molecular target: T2, Mac-1 I-domain (recombinant, His-tag …); experiment: SPR; remark: listed apart in the source
[6] = molecular target: B1; experiment: dynamic cell adhesion assay

With “FITC-labeled cM7: cM7 coupled to fluorescein isothiocyanate (CEQLKKSKTLC; disulfide 1-11; also: FITC coupled, site not given here)” the “Binding to Murine fibroblasts over-expressing CD40L” value [1] was “concentration-dependently bound” and the “Time of highest plasma availability” value [2] was 30 min.

EQLKKSKTL [M7] showed an IC50 [3] of 200 to 900 nM.

B1 showed a Kd [4] of 214 nM and a Kd [5] of 671 nM.

Work on CEQLKKSKTLC (disulfide 1-11) [cM7, cyclised version of peptide M7] yielded an IC50 [6] of 206 nM.

Reference: article PMC3291815 (Circulation Research, 2011)
